Source: ChEMBL document CHEMBL5724801, “EUbOPEN Chemogenomics Library - Multiplex” (2024)
Values joined by “and” are separate entries in the source; they are usually repeats but may differ in a detail not shown here. Equal values may be shown once.

System: U2OS
Experiment: Multiplex assay against U2OS
Assay type: toxicity, cell-based
Details: human
In short: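 Imaging took place on a CQ1 microscope at 37°C and 5% CO2 once compound had been added to live cells stained at seeding with Hoechst33342, BioTracker Green Microtubule Cytoskeleton Dye, MitoTracker Red and Annexin V Alexa Fluor 680. CellPathfinder machine-learning gating classed cells as Hoechst high-intensity objects or normal cells, classed normal cells as having healthy, pyknosed or fragmented nuclei, and classed pyknosed cells as mitotic or apoptotic. Tubulin, mitochondrial-mass and membrane-permeability phenotypes are per cents of the healthy-nucleus cells.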

[1] = 12 h, 1 µM, compound concentration 1 uM
[2] = 12 h, 10 µM, compound concentration 10 uM
[3] = 24 h, 1 µM, compound concentration 1 uM
[4] = 24 h, 10 µM, compound concentration 10 uM
[5] = 48 h, 1 µM, compound concentration 1 uM
[6] = 48 h, 10 µM, compound concentration 10 uM

With `Cc1cc(NC(=O)NCCN2CCC(O)(Cc3ccccc3)CC2)c2ccccc2n1` [PALOSURAN] the “Population Apoptotic (%)” value [1] was 80% and 71%, the “Population Fragmented Nuclei (%)” value [1] was 27% and 19% and the “Population Healthy Nuclei (%)” value [1] was 65% and 71%. For the same compound, the “Population Hoechst High Intensity Objects (%)” value [1] was 1% and 0%, the “Population Membrane Permeable-Phenotype (%)” value [1] was 4% and 2% and the “Population Mitochondria Different-Phenotype (%)” value [1] was 2% and 0%. The “Population Mitotic Cells (%)” value [1] was 20% and 28%, the “Population Normal (%)” value [1] was 98% and 100% and the “Population Pyknosed Nuclei (%)” value [1] was 6% and 9%. The “Population Tubulin-Different-Phenotype (%)” value [1] was 1%, the “Total Cell Count” value [1] was 220 and 145 and the “Population Apoptotic (%)” value [2] was 72% and 66%. For the same compound, the “Population Fragmented Nuclei (%)” value [2] was 30% and 17%, the “Population Healthy Nuclei (%)” value [2] was 59% and 70% and the “Population Hoechst High Intensity Objects (%)” value [2] was 3%. The “Population Membrane Permeable-Phenotype (%)” value [2] was 6% and 12%, the “Population Mitochondria Different-Phenotype (%)” value [2] was 1% and 2% and the “Population Mitotic Cells (%)” value [2] was 28% and 33%. For the same compound, the “Population Normal (%)” value [2] was 96%, the “Population Pyknosed Nuclei (%)” value [2] was 9% and 11% and the “Population Tubulin-Different-Phenotype (%)” value [2] was 1% and 8%. For the same compound, the “Total Cell Count” value [2] was 266 and 107, the “Population Apoptotic (%)” value [3] was 94% and 66% and the “Population Fragmented Nuclei (%)” value [3] was 26% and 17%. For the same compound, the “Population Healthy Nuclei (%)” value [3] was 66% and 74%, the “Population Hoechst High Intensity Objects (%)” value [3] was 1% and the “Population Membrane Permeable-Phenotype (%)” value [3] was 3% and 7%. The “Population Mitochondria Different-Phenotype (%)” value [3] was 3% and 7%, the “Population Normal (%)” value [3] was 98% and the “Population Pyknosed Nuclei (%)” value [3] was 6% and 8%. For the same compound, the “Population Tubulin-Different-Phenotype (%)” value [3] was 2% and 3%, the “Total Cell Count” value [3] was 276 and 173 and the “Population Apoptotic (%)” value [4] was 92% and 75%. The “Population Fragmented Nuclei (%)” value [4] was 26% and 19%, the “Population Healthy Nuclei (%)” value [4] was 65% and 74% and the “Population Hoechst High Intensity Objects (%)” value [4] was 3%. For the same compound, the “Population Membrane Permeable-Phenotype (%)” value [4] was 4% and 11%, the “Population Mitochondria Different-Phenotype (%)” value [4] was 0% and 1% and the “Population Normal (%)” value [4] was 96%. The “Population Pyknosed Nuclei (%)” value [4] was 8% and 6%, the “Population Tubulin-Different-Phenotype (%)” value [4] was 2% and 5% and the “Total Cell Count” value [4] was 297 and 129. For the same compound, the “Population Apoptotic (%)” value [5] was 96% and 84%, the “Population Fragmented Nuclei (%)” value [5] was 25% and 15% and the “Population Healthy Nuclei (%)” value [5] was 68% and 73%. The “Population Hoechst High Intensity Objects (%)” value [5] was 1% and 3%, the “Population Membrane Permeable-Phenotype (%)” value [5] was 5% and 7% and the “Population Mitochondria Different-Phenotype (%)” value [5] was 3% and 5%. The “Population Normal (%)” value [5] was 98% and 97%, the “Population Pyknosed Nuclei (%)” value [5] was 6% and 11% and the “Population Tubulin-Different-Phenotype (%)” value [5] was 3% and 4%. For the same compound, the “Total Cell Count” value [5] was 411 and 233, the “Population Apoptotic (%)” value [6] was 97% and 89% and the “Population Fragmented Nuclei (%)” value [6] was 20% and 16%. The “Population Healthy Nuclei (%)” value [6] was 70% and 72%, the “Population Hoechst High Intensity Objects (%)” value [6] was 1% and the “Population Membrane Permeable-Phenotype (%)” value [6] was 5% and 7%. The “Population Mitochondria Different-Phenotype (%)” value [6] was 2% and 4%, the “Population Mitotic Cells (%)” value [6] was 2% and 10% and the “Population Normal (%)” value [6] was 98%. The “Population Pyknosed Nuclei (%)” value [6] was 9% and 10%, the “Population Tubulin-Different-Phenotype (%)” value [6] was 2% and 1% and the “Total Cell Count” value [6] was 421 and 180.
`C[C@H](NC(=O)c1c(C(F)F)nn(C)c1Oc1cccc(C(F)(F)F)c1)c1ccc(C(=O)O)cc1` [PALUPIPRANT] was tested, and the “Population Apoptotic (%)” value [1] was 60% and 91%, the “Population Fragmented Nuclei (%)” value [1] was 27% and 12% and the “Population Healthy Nuclei (%)” value [1] was 63% and 78%. The “Population Hoechst High Intensity Objects (%)” value [1] was 3% and 0%, the “Population Membrane Permeable-Phenotype (%)” value [1] was 4% and the “Population Mitochondria Different-Phenotype (%)” value [1] was 1% and 0%. For the same compound, the “Population Normal (%)” value [1] was 96% and 99%, the “Population Pyknosed Nuclei (%)” value [1] was 8% and 9% and the “Population Tubulin-Different-Phenotype (%)” value [1] was 1% and 2%. For the same compound, the “Total Cell Count” value [1] was 266 and 132, the “Population Apoptotic (%)” value [2] was 83% and 100% and the “Population Fragmented Nuclei (%)” value [2] was 28% and 13%. For the same compound, the “Population Healthy Nuclei (%)” value [2] was 62% and 77%, the “Population Hoechst High Intensity Objects (%)” value [2] was 3% and the “Population Membrane Permeable-Phenotype (%)” value [2] was 7% and 5%. For the same compound, the “Population Mitochondria Different-Phenotype (%)” value [2] was 4% and 2%, the “Population Mitotic Cells (%)” value [2] was 16% and 0% and the “Population Normal (%)” value [2] was 96%. For the same compound, the “Population Pyknosed Nuclei (%)” value [2] was 8%, the “Population Tubulin-Different-Phenotype (%)” value [2] was 5% and 2% and the “Total Cell Count” value [2] was 293 and 117. The “Population Apoptotic (%)” value [3] was 87% and 94%, the “Population Fragmented Nuclei (%)” value [3] was 20% and 14% and the “Population Healthy Nuclei (%)” value [3] was 72% and 73%. For the same compound, the “Population Hoechst High Intensity Objects (%)” value [3] was 2% and 1%, the “Population Membrane Permeable-Phenotype (%)” value [3] was 4% and 5% and the “Population Mitochondria Different-Phenotype (%)” value [3] was 1% and 0%. The “Population Mitotic Cells (%)” value [3] was 12% and 5%, the “Population Normal (%)” value [3] was 97% and 98% and the “Population Pyknosed Nuclei (%)” value [3] was 7% and 11%. For the same compound, the “Population Tubulin-Different-Phenotype (%)” value [3] was 3% and 5%, the “Total Cell Count” value [3] was 316 and 147 and the “Population Apoptotic (%)” value [4] was 91%. The “Population Fragmented Nuclei (%)” value [4] was 18% and 13%, the “Population Healthy Nuclei (%)” value [4] was 74% and 77% and the “Population Hoechst High Intensity Objects (%)” value [4] was 2%. For the same compound, the “Population Membrane Permeable-Phenotype (%)” value [4] was 5%, the “Population Mitochondria Different-Phenotype (%)” value [4] was 3% and 1% and the “Population Mitotic Cells (%)” value [4] was 8%. For the same compound, the “Population Normal (%)” value [4] was 97%, the “Population Pyknosed Nuclei (%)” value [4] was 7% and 8% and the “Population Tubulin-Different-Phenotype (%)” value [4] was 1% and 0%. The “Total Cell Count” value [4] was 339 and 139, the “Population Apoptotic (%)” value [5] was 82% and 92% and the “Population Fragmented Nuclei (%)” value [5] was 15%. The “Population Healthy Nuclei (%)” value [5] was 73% and 70%, the “Population Hoechst High Intensity Objects (%)” value [5] was 2% and 0% and the “Population Membrane Permeable-Phenotype (%)” value [5] was 3%. For the same compound, the “Population Mitochondria Different-Phenotype (%)” value [5] was 1% and 0%, the “Population Mitotic Cells (%)” value [5] was 17% and 7% and the “Population Normal (%)” value [5] was 97% and 99%. For the same compound, the “Population Pyknosed Nuclei (%)” value [5] was 11% and 13%, the “Population Tubulin-Different-Phenotype (%)” value [5] was 1% and 2% and the “Total Cell Count” value [5] was 426 and 207. For the same compound, the “Population Apoptotic (%)” value [6] was 91% and 85%, the “Population Fragmented Nuclei (%)” value [6] was 18% and 14% and the “Population Healthy Nuclei (%)” value [6] was 73% and 79%. The “Population Hoechst High Intensity Objects (%)” value [6] was 2% and 1%, the “Population Membrane Permeable-Phenotype (%)” value [6] was 5% and 1% and the “Population Mitochondria Different-Phenotype (%)” value [6] was 3% and 1%. The “Population Mitotic Cells (%)” value [6] was 8% and 14%, the “Population Normal (%)” value [6] was 97% and 98% and the “Population Pyknosed Nuclei (%)” value [6] was 7% and 6%. The “Population Tubulin-Different-Phenotype (%)” value [6] was 3% and 0% and the “Total Cell Count” value [6] was 463 and 223.
`CC[C@@H](C)Nc1nc(C)nc2c(-c3ccc(OC)nc3C)c(C)nn12` [PEXACERFONT] was tested, and the “Population Apoptotic (%)” value [1] was 73% and 87%, the “Population Fragmented Nuclei (%)” value [1] was 24% and 17% and the “Population Healthy Nuclei (%)” value [1] was 66% and 76%. For the same compound, the “Population Hoechst High Intensity Objects (%)” value [1] was 3% and 0%, the “Population Membrane Permeable-Phenotype (%)” value [1] was 2% and 1% and the “Population Mitochondria Different-Phenotype (%)” value [1] was 3% and 0%. The “Population Mitotic Cells (%)” value [1] was 26% and 12%, the “Population Normal (%)” value [1] was 96% and 99% and the “Population Pyknosed Nuclei (%)” value [1] was 9% and 5%. The “Population Tubulin-Different-Phenotype (%)” value [1] was 2% and 0%, the “Total Cell Count” value [1] was 258 and 136 and the “Population Apoptotic (%)” value [2] was 90%. The “Population Fragmented Nuclei (%)” value [2] was 26% and 21%, the “Population Healthy Nuclei (%)” value [2] was 64% and 70% and the “Population Hoechst High Intensity Objects (%)” value [2] was 1%. The “Population Membrane Permeable-Phenotype (%)” value [2] was 2% and 12%, the “Population Mitochondria Different-Phenotype (%)” value [2] was 1% and 7% and the “Population Mitotic Cells (%)” value [2] was 9% and 10%. The “Population Normal (%)” value [2] was 98%, the “Population Pyknosed Nuclei (%)” value [2] was 8% and 7% and the “Population Tubulin-Different-Phenotype (%)” value [2] was 1% and 4%. The “Total Cell Count” value [2] was 265 and 128, the “Population Apoptotic (%)” value [3] was 80% and 85% and the “Population Fragmented Nuclei (%)” value [3] was 21% and 16%. The “Population Healthy Nuclei (%)” value [3] was 69% and 75%, the “Population Hoechst High Intensity Objects (%)” value [3] was 2% and the “Population Membrane Permeable-Phenotype (%)” value [3] was 5% and 3%. For the same compound, the “Population Mitochondria Different-Phenotype (%)” value [3] was 2% and 6%, the “Population Mitotic Cells (%)” value [3] was 20% and 14% and the “Population Normal (%)” value [3] was 97%. The “Population Pyknosed Nuclei (%)” value [3] was 8%, the “Population Tubulin-Different-Phenotype (%)” value [3] was 2% and the “Total Cell Count” value [3] was 346 and 172. The “Population Apoptotic (%)” value [4] was 80% and 92%, the “Population Fragmented Nuclei (%)” value [4] was 21% and 14% and the “Population Healthy Nuclei (%)” value [4] was 71% and 77%. For the same compound, the “Population Hoechst High Intensity Objects (%)” value [4] was 2% and 0%, the “Population Membrane Permeable-Phenotype (%)” value [4] was 5% and 7% and the “Population Mitochondria Different-Phenotype (%)” value [4] was 3%. For the same compound, the “Population Mitotic Cells (%)” value [4] was 19% and 7%, the “Population Normal (%)” value [4] was 97% and 99% and the “Population Pyknosed Nuclei (%)” value [4] was 7% and 8%. For the same compound, the “Population Tubulin-Different-Phenotype (%)” value [4] was 4% and 3%, the “Total Cell Count” value [4] was 307 and 159 and the “Population Apoptotic (%)” value [5] was 88% and 91%. For the same compound, the “Population Fragmented Nuclei (%)” value [5] was 16%, the “Population Healthy Nuclei (%)” value [5] was 75% and 73% and the “Population Hoechst High Intensity Objects (%)” value [5] was 1% and 2%. For the same compound, the “Population Membrane Permeable-Phenotype (%)” value [5] was 3% and 5%, the “Population Mitochondria Different-Phenotype (%)” value [5] was 1% and 4% and the “Population Mitotic Cells (%)” value [5] was 11% and 8%. For the same compound, the “Population Normal (%)” value [5] was 98% and 97%, the “Population Pyknosed Nuclei (%)” value [5] was 7% and 9% and the “Population Tubulin-Different-Phenotype (%)” value [5] was 1% and 4%. For the same compound, the “Total Cell Count” value [5] was 476 and 261, the “Population Apoptotic (%)” value [6] was 94% and 100% and the “Population Fragmented Nuclei (%)” value [6] was 17% and 13%. The “Population Healthy Nuclei (%)” value [6] was 74% and 77%, the “Population Hoechst High Intensity Objects (%)” value [6] was 1% and the “Population Membrane Permeable-Phenotype (%)” value [6] was 4% and 6%. The “Population Mitochondria Different-Phenotype (%)” value [6] was 1% and 3%, the “Population Mitotic Cells (%)” value [6] was 5% and 0% and the “Population Normal (%)” value [6] was 98%. The “Population Pyknosed Nuclei (%)” value [6] was 8%, the “Population Tubulin-Different-Phenotype (%)” value [6] was 1% and 2% and the “Total Cell Count” value [6] was 478 and 242.
